Experimental data as given in publication PMC4871731 (Nature chemical biology, 2016).
Values belong to the compound of their own block, whether it stands above or below them. Peptide text beside a SMILES is read from it. * marks the point of attachment. Cbz = O=C(OCc1ccccc1)*

Key:
CLRN1 mRNA = assay: Reverse transcription and quantitative PCR in D6 cells; format: cell-based, human; settings: 24 h, O03 16.8 µM, bortezomib 50 nM
Outline: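 D6 cells at 70% confluency were treated in triplicate for 24 h with 50 nM bortezomib, 16.8 µM test compound, or 0.25% DMSO. Total RNA was isolated with TRIzol. 5 µg RNA was DNase I-treated and reverse-transcribed with M-MLV using a mix of dT12, dT15 and dT18 primers (10 µM each), followed by quantitative PCR.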

human CLRN1^N48K [1] = biological target: T1, human CLRN1^N48K (Homo sapiens, UniProt P58418, N48K); assay: Immunoblotting of CLRN1N48K in D6 cells; format: cell-based; settings: 24 h, O03 16.8 µM, B03 16.8 and 1.68 µM, bortezomib 50 nM
T1 sequence (P58418 1-232 N48K): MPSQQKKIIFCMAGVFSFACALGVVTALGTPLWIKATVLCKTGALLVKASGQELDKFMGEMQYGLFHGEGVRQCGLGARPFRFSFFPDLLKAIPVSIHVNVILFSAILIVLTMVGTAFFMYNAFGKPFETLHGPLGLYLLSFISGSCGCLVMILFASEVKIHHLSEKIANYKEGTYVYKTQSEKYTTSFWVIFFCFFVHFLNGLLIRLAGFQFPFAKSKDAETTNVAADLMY
Outline: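 D6 cells at 70% confluency were treated for 24 h with bortezomib (50 nM) or test compounds at 16.8 µM (one also at 1.68 µM), with DMSO at 0.25% (v/v) final. Lysates were then immunoblotted for CLRN1N48K.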

human CLRN1^N48K [2] = biological target: T1, human CLRN1^N48K; assay: Combined treatment with cycloheximide and washout; format: cell-based; settings: for levels of CLRN1^N48K after 6 h treatment (T0): D6 cells, vs DMSO, bortezomib 50 nM, MG132 50 µM, O03 16.8 µM
Outline: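 D6 cells at 70% confluency were treated 6 h with bortezomib (50 nM), MG132 (50 µM) or test compound (16.8 µM); […]. Cells were then cultured 6 h more in 100 µM cycloheximide with or without the same agent. In the washout arm, compound-pretreated cells were washed and held 6 h in cycloheximide without compound. Read-out was CLRN1N48K by immunoblot.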

human CLRN1^N48K-Venus = assay: Dual color; format: cell-based; settings: 16.8 µM test compound or 50 nM bortezomib, 24 h, vs no treatment
Outline: (§1)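 Cell line stably co-expressing CLRN1N48K-Venus-1D4 and DsRed-Express-DR, grown to 70% confluency. Treatment was 16.8 µM test compound in triplicate for 24 h, with 50 nM bortezomib as positive and DMSO as negative control. Cells were fixed in 4% formaldehyde, washed with PBS and imaged by inverted fluorescence microscopy. Venus and DsRed intensities were quantified in 15 equal-sized cell-containing regions per well, three wells per treatment.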

human CLRN1^N48K [3] = biological target: T1, human CLRN1^N48K; assay: Automated HTS, D6 cell-based immunofluorescence assay; settings: D6 cell line, 25 nM
Outline: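 Primary screen of about 50,000 library compounds. Cells were fixed in 4% formaldehyde for 20 min, washed with PBST and stained with anti-HA for 90 min at room temperature. Fluorescence intensity per cell area came from six images per well and was normalised per plate to bortezomib and untreated controls to give percent activity.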

[4] = test system: DsRed-Express-DR (reporter for proteasome-mediated protein degradation); assay: Dual color; format: cell-based; settings: 16.8 µM test compound or 50 nM bortezomib, 24 h, vs no treatment
Outline: as §1

human CLRN1^N48K [5] = biological target: T1, human CLRN1^N48K; assay: Effect of HSP90 inhibition on CLRN1N48K expression; format: cell-based; settings: D6 cells, 17-AAG 20 µM applied alone
Outline: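 D6 cells were treated for 24 h with 20 µM 17-AAG, test compound (2.90 µM), 50 nM bortezomib, or DMSO vehicle. In one arm, cells were pre-incubated 6 h with 17-AAG before test compound was added for 24 h. Cells were then harvested for CLRN1N48K immunoblotting.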

- CLRN1^N48K level by immunoblotting (human CLRN1^N48K [1]): increased dramatically
- levels of CLRN1^N48K after 6 h treatment (T0) (human CLRN1^N48K [2]): increased levels of CLRN1^N48K
- amount of CLRN1^N48K (human CLRN1^N48K [3]): increased amount
SMILES: CC(C)C[C@H](NC(=O)[C@H](Cc1ccccc1)NC(=O)c1cnccn1)B(O)O [bortezomib]
- CLRN1^N48K mRNA level (CLRN1 mRNA): not affected
- stability of CLRN1^N48K after washout (human CLRN1^N48K [2]; 6 h compound, washout, then 6 h with cycloheximide without compound): effective in stabilizing and protecting CLRN1^N48K from degradation
- Venus fluorescence (human CLRN1^N48K-Venus): increased both Venus and DsRed
- DsRed fluorescence [4]: increased both Venus and DsRed

SMILES: C[C@@H]1C[C@@H]([C@H](O)CC2CC(=O)NC(=O)C2)C(=O)[C@@H](C)C1 [cycloheximide]
- synthesis of CLRN1^N48K (human CLRN1^N48K [2]; 100 µM cycloheximide): confirmed to inhibit the synthesis of CLRN1^N48K

- amount of CLRN1^N48K (human CLRN1^N48K [5]): did not alter the amount of CLRN1^N48K
SMILES: C=CCNC1=C2C[C@@H](C)C[C@H](OC)[C@H](O)[C@@H](C)/C=C(\C)[C@H](OC(N)=O)[C@@H](OC)/C=C\C=C(/C)C(=O)NC(=CC1=O)C2=O [17-AAG, 17-N-allylamino-17-demethoxygeldanamycin]

- levels of CLRN1^N48K after 6 h treatment (T0) (human CLRN1^N48K [2]): increased levels of CLRN1^N48K
SMILES: CC(C)C[C@@H](C=O)NC(=O)[C@H](CC(C)C)NC(=O)[C@H](CC(C)C)NC(=O)OCc1ccccc1 [MG132] (Cbz-Leu-Leu-Leu-aldehyde)
